# Assay results from ChEMBL document CHEMBL1123915, “Macrolides with gastrointestinal motor stimulating activity” (1987).
# What was measured:
# Bacillus subtilis = test: Antibacterial activity against Bacillus subtilis ATCC 6633; type: functional
# In short: (§1)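 MIC determined by agar dilution. Strains as listed on each line.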
# Staphylococcus aureus = test: Antibacterial activity against Staphylococcus aureus ATCC 6538P; type: functional; in short: as §1
# Canis familiaris = test: Evaluated for gastrointestinal motor stimulating (GMS) activity in dog estimated in vivo by 2 x 2 points parallel line assay. Activity of EM-A was assumed to be 1; type: functional, Canis lupus familiaris
# In short: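 Fasted conscious dogs carried chronically implanted serosal force transducers recording circular muscle contraction in the gastric body, antrum and small intestine. Dosing was an intravenous bolus 10–15 min after interdigestive gastric contractions ended. Antral contractile waves were integrated for 10 min from injection. Relative potency came from a 2 × 2 parallel line assay with five animals per dose, using EM as the reference in each assay.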
# Escherichia coli = test: Antibacterial activity against Escherichia coli NIHJ; type: functional; in short: as §1
# Bacillus cereus = test: Antibacterial activity against Bacillus cereus IFO 3001; type: functional; in short: as §1
# Klebsiella pneumoniae = test: Antibacterial activity against Klebsiella pneumoniae ATCC 10031; type: functional; in short: as §1
SMILES,MIC (Bacillus subtilis),MIC (Staphylococcus aureus),MIC (Escherichia coli),MIC (Bacillus cereus),MIC (Klebsiella pneumoniae),GMS activity (Canis familiaris)
CCC1OC(=O)C(C)C(O[C@H]2C[C@@](C)(OC)[C@@H](O)[C@@H](C)O2)C(C)[C@@H](O[C@@H]2O[C@H](C)C[C@@H]([N+](C)(C)CC)[C@H]2O)[C@]2(C)CC(C)=C(O2)[C@H](C)[C@@H](O)[C@]1(C)O.[I-] (stereo not given in full),> 100 µg/mL,> 100 µg/mL,> 100 µg/mL,> 100 µg/mL,> 100 µg/mL,111
C#CC[N+](C)(C)[C@@H]1C[C@@H](C)O[C@@H](O[C@@H]2C(C)C(O[C@H]3C[C@@](C)(OC)[C@@H](O)[C@@H](C)O3)C(C)C(=O)OC(CC)[C@@](C)(O)[C@H](O)[C@@H](C)C3=C(C)C[C@]2(C)O3)[C@@H]1O.[Br-] (stereo not given in full),100 µg/mL,100 µg/mL,> 100 µg/mL,100 µg/mL,> 100 µg/mL,2890
CC[C@H]1OC(=O)[C@H](C)[C@@H](O[C@H]2C[C@@](C)(OC)[C@@H](O)[C@H](C)O2)[C@H](C)[C@@H](O[C@@H]2O[C@H](C)C[C@H](N(C)C)[C@H]2O)[C@@]2(C)CC(C)=C(O2)[C@H](C)[C@@H](O)[C@]1(C)O,25 µg/mL,50 µg/mL,> 100 µg/mL,25 µg/mL,> 100 µg/mL,10
CCC1OC(=O)C(C)C(OC2CC(C)(OC)C(O)C(C)O2)C(C)[C@@H](OC2OC(C)CC([N+](C)(C)C)C2O)[C@]2(C)C[C@@H](C)C(O2)[C@H](C)[C@@H](O)[C@]1(C)O.[I-] (stereo not given in full),> 100 µg/mL,> 100 µg/mL,> 100 µg/mL,> 100 µg/mL,> 100 µg/mL,65
CC[C@H]1OC(=O)[C@H](C)[C@@H](O[C@H]2C[C@@](C)(OC)[C@@H](O)[C@H](C)O2)[C@H](C)[C@@H](O[C@@H]2O[C@H](C)C[C@H](N(C)C)[C@H]2O)[C@](C)(O)C[C@@H](C)C(=O)[C@H](C)[C@@H](O)[C@]1(C)O [ERYTHROMYCIN],0.1 µg/mL,0.2 µg/mL,12.5 µg/mL,0.1 µg/mL,6.25 µg/mL,1

# Further lines, with some results ahead:
MIC (Bacillus subtilis),MIC (Staphylococcus aureus),MIC (Escherichia coli),MIC (Bacillus cereus),MIC (Klebsiella pneumoniae),SMILES,GMS activity (Canis familiaris)
> 100 µg/mL,100 µg/mL,> 100 µg/mL,> 100 µg/mL,> 100 µg/mL,C=CC[N+](C)(C)[C@@H]1C[C@@H](C)O[C@@H](O[C@@H]2C(C)C(O[C@H]3C[C@@](C)(OC)[C@@H](O)[C@@H](C)O3)C(C)C(=O)OC(CC)[C@@](C)(O)[C@H](O)[C@@H](C)C3=C(C)C[C@]2(C)O3)[C@@H]1O.[Br-] (stereo not given in full),256
> 100 µg/mL,> 100 µg/mL,> 100 µg/mL,> 100 µg/mL,> 100 µg/mL,CCC1OC(=O)C(C)C(O[C@H]2C[C@@](C)(OC)[C@@H](O)[C@@H](C)O2)C(C)[C@@H](O[C@@H]2O[C@H](C)C[C@@H]([N+](C)(C)C)[C@H]2O)[C@]2(C)CC(C)=C(O2)[C@H](C)[C@@H](O)[C@]1(C)O.[I-] (stereo not given in full),21
> 100 µg/mL,> 100 µg/mL,> 100 µg/mL,> 100 µg/mL,> 100 µg/mL,C#CC[N+](C)(C)C1CC(C)OC(O[C@@H]2C(C)C(OC3CC(C)(OC)C(O)C(C)O3)C(C)C(=O)OC(CC)[C@@](C)(O)[C@H](O)[C@@H](C)C3O[C@@]2(C)C[C@H]3C)C1O.[Br-] (stereo not given in full),202
> 100 µg/mL,> 100 µg/mL,> 100 µg/mL,> 100 µg/mL,> 100 µg/mL,CCC1OC(=O)C(C)C(O[C@H]2C[C@@](C)(OC)[C@@H](O)[C@@H](C)O2)C(C)[C@@H](O[C@@H]2O[C@H](C)C[C@@H](N(C)CC)[C@H]2O)[C@]2(C)CC(C)=C(O2)[C@H](C)[C@@H](O)[C@]1(C)O (stereo not given in full),18
100 µg/mL,100 µg/mL,> 100 µg/mL,100 µg/mL,> 100 µg/mL,C=CC[N+](C)(C)C1CC(C)OC(O[C@@H]2C(C)C(OC3CC(C)(OC)C(O)C(C)O3)C(C)C(=O)OC(CC)[C@@](C)(O)[C@H](O)[C@@H](C)C3O[C@@]2(C)C[C@H]3C)C1O.[Br-] (stereo not given in full),115
